Test [1] addresses T1, Dihydrofolate reductase (Pneumocystis carinii) (UniProt P16184).
T1 sequence (whole entry): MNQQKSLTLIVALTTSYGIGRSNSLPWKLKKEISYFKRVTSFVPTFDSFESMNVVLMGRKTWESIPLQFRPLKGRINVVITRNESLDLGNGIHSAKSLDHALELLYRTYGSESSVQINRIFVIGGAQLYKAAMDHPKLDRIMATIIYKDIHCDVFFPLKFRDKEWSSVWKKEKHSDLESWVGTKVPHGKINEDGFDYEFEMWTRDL
Put plainly: Ratio of piritrexim IC50 to compound IC50 for Pneumocystis carinii DHFR.

In test [2] the target is T1, Dihydrofolate reductase (Pneumocystis carinii). Kind of test: Ratio of trimethoprim IC50 to compound IC50 for Pneumocystis carinii DHFR.
Test [3] is described as follows: Selectivity ratio of IC50 for rat liver DHFR to IC50 for Pneumocystis carinii DHFR.
Test [4] is described as follows: Inhibition of Mycobacterium avium DHFR. The procedure, abridged:
(§1)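 Enzyme was added to give an OD340 change of 0.005/minute. Rat liver DHFR served as the mammalian comparator. Selectivity = rlDHFR IC50 / maDHFR IC50.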

Test [5] is described as follows: Selectivity ratio of IC50 for rat liver DHFR to IC50 for Mycobacterium avium DHFR. The procedure, abridged: as §1
For test [6], the target named is T2, Dihydrofolate reductase (Pneumocystis carinii, UniProt P16184).
T2 sequence (P16184 whole entry): T1 sequence (whole entry)
Put plainly: Inhibition of Pneumocystis carinii DHFR.

Test [7] concerns the target T3, Dihydrofolate reductase (Rattus norvegicus, UniProt Q920D2).
T3 sequence (Q920D2 whole entry): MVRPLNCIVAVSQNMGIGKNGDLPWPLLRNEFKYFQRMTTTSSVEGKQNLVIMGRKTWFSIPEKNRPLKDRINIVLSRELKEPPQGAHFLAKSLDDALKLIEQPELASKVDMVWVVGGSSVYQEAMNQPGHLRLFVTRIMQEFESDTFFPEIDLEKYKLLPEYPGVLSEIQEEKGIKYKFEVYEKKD
Kind of test: Inhibition of rat liver DHFR.

Test [8] in a line: Selectivity ratio of IC50 for human recombinant DHFR to IC50 for Pneumocystis jirovecii recombinant DHFR. The gist of the method: (§2)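 Enzyme was added to give an OD340 change of 0.005/min. IC50 was taken from the OD340 rate. Selectivity is the hDHFR IC50 divided by the pjDHFR IC50. Standard error of the means was 12% or less.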
Test [9] can be described thus: Inhibition of Pneumocystis jirovecii recombinant DHFR. The gist of the method: as §2
The target of test [10] is T4, Dihydrofolate reductase (Homo sapiens, UniProt P00374).
T4 sequence (P00374 whole entry): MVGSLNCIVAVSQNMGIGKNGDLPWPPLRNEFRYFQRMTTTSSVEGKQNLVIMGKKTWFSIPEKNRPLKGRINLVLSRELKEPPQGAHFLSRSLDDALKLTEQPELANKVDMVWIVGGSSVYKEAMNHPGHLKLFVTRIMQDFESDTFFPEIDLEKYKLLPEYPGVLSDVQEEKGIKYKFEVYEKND
Put plainly: Inhibition of human recombinant DHFR.

pIC50: −log10 of the molar value.

As to `CN(c1cnc2nc(N)nc(N)c2c1)c1cccc2ccccc12`, the Ratio IC50 in [1] is 6; in [2] it was 5950; in test [3], 9.9; in test [5], 10; in [8], 2.2. The pIC50 is 8.70 in test [4]; 8.68 at Dihydrofolate reductase [6]; 7.68 against Dihydrofolate reductase [7]; 8.60 in [9]; 8.25 at Dihydrofolate reductase [10].

Values taken from ChEMBL document CHEMBL2380288, “Design, synthesis, and molecular modeling of novel pyrido[2,3-d]pyrimidine analogues as antifolates; application of Buchwald-Hartwig aminations of heterocycles” (J Med Chem, 2013).
